Results reported in the array DNA melting data of Ke et al. (doi:10.1101/2024.01.08.574731).

Legend:
[1] = folding enthalpy; higher = less favourable; fluorescence melt of hairpins on a sequencing array, two-state fit; details: sodium 0.088 M
In short: (§1)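 Folding enthalpy and melting temperature come from bootstrapped two-state fits to Cy3 fluorescence of library hairpins carrying annealed Cy3 and quencher oligos on a sequenced MiSeq flow cell. Imaging was done in 50 mM Na-HEPES pH 8.0, 25 mM NaCl, stepping by 2.5 °C up to 60 °C, and signals were normalised to pre-quench Cy3 and to control constructs. Results of four replicates were combined by inverse variance, and fitted temperatures were raised by 9.35 °C to match UV melts.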

[2] = melting temperature; fluorescence melt of hairpins on a sequencing array, two-state fit, raised by 9.35 °C to match UV melts; details: sodium 0.088 M
In short: as §1

| Sequence | folding enthalpy [1] [kcal/mol] | Tm [2] [°C] |
| --- | --- | --- |
| GTCAGTCGAAAGACCGAC (((.(((....))).))) | -22.1 | 47.4 |
| GTAGACGGAAACGTTTGC (.(.(((....))).).) | -16.7 | 29.6 |
| GCTAATACGAAAGTAAGC (((..(((....)))))) | -14.1 | 29.5 |
| GCTCTGCGAAAGCAAGGC ((..(((....)))..)) | -17.7 | 46.9 |
| ACAAGGAAACTTGT (((((....))))) | -12.6 | 40.3 |
| GCTGGGCGAAAGCAAAGC (((..((....))..))) | -20.9 | 54.1 |
| GATCGTTTAACGATC ((((((...)))))) | -36.6 | 55.7 |
| GATCTTTGCAAGATC ((((((...)))))) | -34.7 | 46.4 |
| GGGGGCGAAAGCCTGCCC ((((((....)))..))) | -13.7 | 43.8 |
| GATCCATTATTGGATC ((((((....)))))) | -37.1 | 52.7 |
| GCTTGGGGAAACTCAAGC (((((.(....).))))) | -35.8 | 51.3 |
| GTGCGAACGAAAGTTCAC (((..(((....)))))) | -12.1 | 53.3 |
| GGAGCCGAAAGGCTCTCC ((((((....)))..))) | -7.29 | 56.5 |
| GATCGTCCTGACGATC ((((((....)))))) | -46.3 | 59.4 |
| GAGTTAGGAAACTGACTC ((((.((....)).)))) | -36.6 | 42.4 |
| GTAAACCGAAAGGTGTAC (((.(((....))).))) | -23.3 | 46.2 |
| GGACGCGAAAGCGCATCC ((((((....)))..))) | -10.1 | 34.5 |
| GATTACGGAAACGTAATC (((((((....))))))) | -50.2 | 55.5 |
| CGACACGGAAACGTTTCG (((.(((....))).))) | -33.7 | 44.8 |
| GATCCCGACCGGGATC ((((((....)))))) | -37.5 | 66.5 |
| GTCTTATCGAAAGATGAC (((..(((....)))))) | -20.1 | 28.5 |
| GCCTGGGGAAACTCGGGC (((.(.(....).).))) | -31.8 | 46.7 |
| GGGGGCGGAAACGCTCCC (((.(((....))).))) | -32.6 | 67.6 |
| GGACTGCGAAAGCATCC (((.(((....)))))) | -13.5 | 41.8 |

| Sequence | folding enthalpy [1] [kcal/mol] | Tm [2] [°C] |
| --- | --- | --- |
| GTGACATCGAAAGATCAC (((..(((....)))))) | -16.2 | 33 |
| GTTTCGCGAAAGCGTAAC (((.(((....))).))) | -21.9 | 48.6 |
| GGCCACGGAAACGCGACC ((.(.((....)).).)) | -25.8 | 36.7 |
| GATCTTCCTCAAGATC ((((((....)))))) | -30.1 | 42 |
| GCTACAGGAAACTGTAAC (.(((((....))))).) | -12.8 | 30.3 |
| GCTTCGCCGAAAGGCAGC (((..(((....)))))) | -10.4 | 40.9 |
| GCATACGAAAGTATATGC ((((((....)))..))) | -24.7 | 41.9 |
| GATACAGGAAACTGCATC (((.(((....))).))) | -28.4 | 33.6 |
| GCCCGACGAAAGTCGGC (((.(((....)))))) | -8.71 | 61.4 |
| GGGTTGCGAAAGCACCC (((.(((....)))))) | -23.7 | 62.9 |
| CGGGCGGAAACGCTTCCG ((((((....)))..))) | -17.9 | 41 |
| GGCTAGCGAAAGCTCGCC (((.(((....))).))) | -36.3 | 58.8 |
| GCGGTCCCCCGC ((((....)))) | -21.9 | 57.7 |
| GCGAGGCGAAAGCCCAGC ((..(((....)))..)) | -10.4 | 63.4 |
| GCTTGTGGAAACACAGGC ((.((((....)))).)) | -27.2 | 52 |
| GTGCGCGAAAGCGTTCAC ((((((....)))..))) | -11.3 | 39.9 |
| GTGCACGAAAGTGTCAC ((((((....))).))) | -22.3 | 54.5 |
| GCGTTTCCACGC ((((....)))) | -22.6 | 53.5 |
| GATCGTTCGAACGATC ((((((....)))))) | -53.9 | 56.6 |
| GATGTCCGAAAGGATATC (((.(((....))).))) | -35.6 | 52.3 |
| GCACGCCGAAAGGCCTGC (((.(((....))).))) | -23.2 | 48.8 |
| GCACTCGGAAACGAATGC (((.(((....))).))) | -33.5 | 45.1 |
| GGCCTACGAAAGTAAGCC (((.(((....))).))) | -35 | 49.5 |
| GGCCCCGAAAGGGCAGCC ((((((....)))..))) | -12.8 | 58.6 |

| Sequence | folding enthalpy [1] [kcal/mol] | Tm [2] [°C] |
| --- | --- | --- |
| GATCTTAGAAAGATC ((((((...)))))) | -31.3 | 41.5 |
| GCGGTGCGAAAGCCACGC (((..((....))..))) | -19.8 | 61.5 |
| GAGGTGAAAACCTC (((((....))))) | -22.7 | 53.3 |
| GTTCACGAAAGTGACAAC ((((((....)))..))) | -10.1 | 35.3 |
| GCTATCGAAAGATGAAGC ((((((....)))..))) | -16.2 | 32.8 |
| GCACGAGGAAACTCACGC ((..(((....)))..)) | -22.7 | 31.7 |
| GATCCTGAACAGGATC ((((((....)))))) | -38.4 | 59.9 |
| GCAGGGCGAAAGCCTTGC (((.(((....))).))) | -40.3 | 61.2 |
| GCTGCTGGAAACAGCGGC ((.((((....)))).)) | -45.2 | 65.8 |
| GATCTTGGACAAGATC ((((((....)))))) | -41.8 | 50.8 |
| CGTCCGGAAACGGCACG ((((((....))).))) | -22.5 | 47.6 |
| GATCCAGTATTGGATC ((((((....)))))) | -41.8 | 57.4 |
| GGATACGAAAGTAGATCC ((((((....)))..))) | -17.9 | 34.7 |
| GATCTCCCGGGAGATC ((((((....)))))) | -52.9 | 58.3 |
| GCGTTCTAACGC ((((....)))) | -25.8 | 58.5 |
| GTTAGCGAAAGCTCGAAC ((((((....)))..))) | -7.85 | 22.9 |
| GGCCAACGAAAGTTAGCC (((.(((....))).))) | -29.1 | 50.1 |
| GGAAAGTCGAAAGACTCC (((..(((....)))))) | -15.6 | 33.7 |
| GCGTAGACACGC ((((....)))) | -19.8 | 50.7 |
| GGCTCCGAAAGGACAGCC ((((((....)))..))) | -23.1 | 50.6 |
| GATCAAAGCGTTGATC ((((((....)))))) | -31.6 | 43.7 |
| GATCAGTGGACTGATC ((((((....)))))) | -37 | 51.8 |
| CGCGGACTACTCCGCG ((((((....)))))) | -30.9 | 69 |
| GATGGCGGAAACGTCATC ((((.((....)).)))) | -43.7 | 55.3 |

| Sequence | folding enthalpy [1] [kcal/mol] | Tm [2] [°C] |
| --- | --- | --- |
| GCCCCGCGAAAGCACGGC (((..((....))..))) | -18.3 | 41.6 |
| GGATGGGGAAACCCGTCC (((.(((....))).))) | -48.4 | 54.2 |
| GCATGATCGAAAGATTGC (((..(((....)))))) | -19.9 | 32.6 |
| GGCGAACGAAAGTTTGCC (((.(((....))).))) | -37 | 62.1 |
| GACTCGGGAAACCGGGTC (((.(((....))).))) | -40.6 | 55.1 |
| GTACCAGAAATGGTAC ((((((....)))))) | -33.1 | 53.2 |
| GATCCCTAGGGGATC ((((((...)))))) | -35.4 | 61.1 |
| GCCTACGAAAGTAGCGGC ((((((....)))..))) | -19.5 | 49.6 |
| GATCTATATCTAGATC ((((((....)))))) | -27.6 | 36.2 |
| GCGAACAATCGC ((((....)))) | -18.3 | 39.9 |
| GTCTCCGGAAACGGAGGC (.(((((....))))).) | -25.2 | 61.7 |
| GGTGAGCGAAAGCTACC (((.(((....)))))) | -19.2 | 51.7 |
| GTTTATGGAAACATGAAC (((.(((....))).))) | -31.3 | 35.7 |
| GGGAGCCGAAAGGCACCC (((.(((....))).))) | -29.5 | 67.1 |
| GATGATGGAAACATTATC (((.(((....))).))) | -30.4 | 35.5 |
| GGTCTCGAAAGAGGGACC ((((((....)))..))) | -22.4 | 44 |
| GATCGCTAAAGCGATC ((((((....)))))) | -27.7 | 67.1 |
| CGGTCGGAAACGAAACCG ((((((....)))..))) | -28.4 | 43.3 |
| GGGATAGGAAACTACCCC (((.(((....))).))) | -23 | 38.7 |
| GTGTGTGGAAACACGCAC (((.(((....))).))) | -40 | 58.7 |
| GCGGCTGGAAACGGCTGC ((.((.(....).)).)) | -38.5 | 53 |
